Source: PubChem
TRPC4 block: blocks the mouse TRPC4 cation channel | AID 2247 | HEK293 TRPC4beta/mu-opioid, DAMGO-evoked Fluo4 calcium flux; active compounds read low | B-score at 10 µM | 300,000 compounds, 0.39% hits | Q9QUQ5;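 active means B-score over 3 SD under the library average, no early fluorescence shift, positive overall ratio signal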
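test system = HEK293 cells with stable TRPC4beta plus mu-opioid receptor expression | detection = Fluo4 Ca2+ flux fluorescence | read-out = integrated fluorescence ratio relative to baseline, converted to per-well B score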
TRPC6 act: activators of mouse TRPC6 channel. B-score at 10 µM. Q61143. HEK293-TRPC6 membrane potential dye fluorescence; active compounds read high. 310,000 compounds, 0.13% hits;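 active means B-score of the integrated fluorescence ratio above library mean plus 3 SD, and starting fluorescence ratio within library mean plus 5 SD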;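 further: higher score means more depolarization so channel activation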
TRPC4 potent: allosteric potentiators of mouse TRPC4 channel; HEK293 TRPC4beta/mu-opioid, DAMGO EC20, Fluo-4 Ca2+ flux; active compounds read high; B-score at 10 µM; 310,000 compounds, 0.42% hits; AID 2227;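 active means B-score of calcium response area above 5 SD of library B-scores, with initial fluorescence ratio within 5 SD of library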;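 further: B-score of integrated fluorescence ratio over time as area under calcium response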
TRPC4 act: opens the mouse TRPC4 cation channel | 310,000 compounds, 0.49% hits | AID 2237 | B-score at 10 µM | HEK293 TRPC4beta/mu-opioid, Fluo4 calcium fluorescence; active compounds read high;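 active means B-score above 5 SD of library B-scores, and initial fluorescence ratio not above library mean plus 5 SD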;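 further: positive B-score marks a calcium rise read as TRPC4 activation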
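Incubation: 45 min room-temperature Fluo4 loading, 110 s read / System: HEK293 cells stably co-expressing mouse TRPC4beta and mu-opioid receptor / Signal: Fluo4 fluorescence, kinetic / Control set: buffer (low) and maximal DAMGO (high) / Measure: integrated baseline-normalised fluorescence ratio, converted to per-well B score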
TRPC6 inh: blocks the mouse TRPC6 cation channel | B-score at 10 µM | AID 2553 | 310,000 compounds, 1.1% hits | HEK293-TRPC6, membrane potential dye, ACh-evoked depolarization; active compounds read low;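 active means B-score under library mean minus 3 SD, initial fluorescence not abnormally high, positive integrated signal ratio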;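 further: B-score derived from integrated fluorescence ratio over the kinetic read; more negative B-score means stronger inhibition of depolarization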
Starred values were filed as active, the others as inactive. A selection: hits, their analogues and other compounds. The true share with any hit is near 2.3%.

For COc1cccc(/C=C/C(=O)NNC(=O)CCN2CCN(Cc3ccccc3)CC2)c1 the results were TRPC4 block inactive, TRPC6 act inactive, TRPC4 potent 12*, TRPC4 act 48* and TRPC6 inh inactive.
`CCCCn1c(N)c(N(CC(C)C)C(=O)CSC(C)C(=O)Nc2cc(C)on2)c(=O)[nH]c1=O` (stereo unspecified) gave TRPC4 block inactive, TRPC6 act inactive, TRPC4 potent inactive, TRPC4 act inactive and TRPC6 inh inactive.
For Cc1ccccc1OCCNc1cc(N2CCNCC2)ccc1[N+](=O)[O-] the results were TRPC4 block inactive, TRPC6 act inactive, TRPC4 potent 14*, TRPC4 act inactive and TRPC6 inh -7.9*.
For CC(=O)c1ccc(C(=O)N(CCN(C)C)c2nc3c(Cl)cccc3s2)cc1 the results were TRPC4 block inactive, TRPC6 act inactive, TRPC4 potent inactive, TRPC4 act inactive and TRPC6 inh inactive.
CC(=O)N/C(=N/c1nc(C)cc(C)n1)Nc1cccc(C)c1C was read as TRPC4 block inactive, TRPC6 act inactive, TRPC4 potent inactive, TRPC4 act inactive and TRPC6 inh inactive.
Screening COc1ccc(N2CCN(C(=O)c3ccccc3F)CC2)c([N+](=O)[O-])c1 returned TRPC4 block inactive, TRPC6 act inactive, TRPC4 potent inactive, TRPC4 act inactive and TRPC6 inh inactive.
Cc1ccc(C(=O)Nn2c(C)nc3ccccc3c2=O)cc1C was read as TRPC4 block inactive, TRPC6 act inactive, TRPC4 potent inactive, TRPC4 act inactive and TRPC6 inh inactive.
`COc1ccccc1C(CNC(=O)CSc1ccc2ccccc2c1)N(C)C` (stereo unspecified) gave TRPC4 block inactive, TRPC6 act inactive, TRPC4 potent inactive, TRPC4 act inactive and TRPC6 inh inactive.
CCc1ccc2oc(-c3ccc(OC)cc3)cc(=Nc3cccc(C(=O)O)c3)c2c1 was read as TRPC4 block inactive, TRPC6 act inactive, TRPC4 potent inactive, TRPC4 act inactive and TRPC6 inh inactive.
CC(=O)Nc1ccc(/C=N/NC(=O)c2cccc(S(=O)(=O)N3CCOCC3)c2)cc1 was read as TRPC4 block inactive, TRPC6 act inactive, TRPC4 potent inactive, TRPC4 act inactive and TRPC6 inh inactive.
Screening CC(=O)c1c(C)[nH]c(C(=O)CN2C(=O)NC(C)(c3ccc(C)cc3)C2=O)c1C (stereo unspecified) returned TRPC4 block inactive, TRPC6 act inactive, TRPC4 potent inactive, TRPC4 act 44* and TRPC6 inh inactive.
`COc1ccc(C(O)(C2CCCCC2)C(CN2CCOCC2)c2ccccc2)cc1` (stereo unspecified) gave TRPC4 block inactive, TRPC6 act inactive, TRPC4 potent 14*, TRPC4 act inactive and TRPC6 inh inactive.
O=C1CN(C(=O)COC(=O)C2CCN(S(=O)(=O)c3ccccc3C(F)(F)F)CC2)c2ccccc2N1 was read as TRPC4 block inactive, TRPC6 act inactive, TRPC4 potent 11*, TRPC4 act inactive and TRPC6 inh inactive.
`CC(=O)OC(c1nc2ccccc2c(=O)n1C1CC2(OC1=O)c1ccccc1N1C(=O)C(C)(C)N(O)C12)C(C)C` (stereo unspecified) gave TRPC4 block inactive, TRPC6 act inactive, TRPC4 potent inactive, TRPC4 act 83* and TRPC6 inh inactive.
For Cc1cc(C)c(C)c(S(=O)(=O)NCC(=O)Nc2ccc(F)cc2)c1C the results were TRPC4 block inactive, TRPC6 act inactive, TRPC4 potent inactive, TRPC4 act inactive and TRPC6 inh inactive.
Screening N#Cc1ccccc1OCC(=O)N(Cc1nnc(-c2ccccc2Cl)o1)C1CC1 returned TRPC4 block inactive, TRPC6 act inactive, TRPC4 potent inactive, TRPC4 act inactive and TRPC6 inh inactive.
CN(C)CCCN(C(=O)c1cc2cc([N+](=O)[O-])ccc2s1)c1nc2cc3c(cc2s1)OCCO3 was read as TRPC4 block inactive, TRPC6 act inactive, TRPC4 potent inactive, TRPC4 act inactive and TRPC6 inh inactive.
COc1ccc2[nH]c(=O)c(CN(C(=O)c3ccco3)C3CCCCC3)cc2c1 was read as TRPC4 block inactive, TRPC6 act inactive, TRPC4 potent 10*, TRPC4 act inactive and TRPC6 inh inactive.
`O=C(CSc1nnc(NC(=O)c2ccccc2[N+](=O)[O-])s1)NC1CCCC1` gave TRPC4 block inactive, TRPC6 act inactive, TRPC4 potent inactive, TRPC4 act inactive and TRPC6 inh inactive.
